Results as given in ChEMBL document CHEMBL1145751, “Discovery of (aryloxopropenyl)pyrrolyl hydroxyamides as selective inhibitors of class IIa histone deacetylase homologue HD1-A” (J Med Chem, 2003).
Non-standard residues stand in square brackets, D forms with d. Residues, ends and D or L forms follow the SMILES beside them. ξ: configuration not given here. Aoe(9ξ) = N[C@@H](CCCCCC(=O)C1CO1)C(=O)O; dPip = O=C(O)[C@H]1CCCCN1

Key:
[1] = Inhibitory activity afgainst maize Histone deacetylase 1-A; set-up: species or system Zea mays
[2] = Inhibitory activity against maize Histone deacetylase 1-B; set-up: species or system Zea mays
[3] = molecular target: T1, Histone deacetylase HD2 (Zea mays, UniProt Q94F81); test: Tested for maize Histone deacetylase 2 inhibitory activity
T1 sequence (Q94F81 whole entry): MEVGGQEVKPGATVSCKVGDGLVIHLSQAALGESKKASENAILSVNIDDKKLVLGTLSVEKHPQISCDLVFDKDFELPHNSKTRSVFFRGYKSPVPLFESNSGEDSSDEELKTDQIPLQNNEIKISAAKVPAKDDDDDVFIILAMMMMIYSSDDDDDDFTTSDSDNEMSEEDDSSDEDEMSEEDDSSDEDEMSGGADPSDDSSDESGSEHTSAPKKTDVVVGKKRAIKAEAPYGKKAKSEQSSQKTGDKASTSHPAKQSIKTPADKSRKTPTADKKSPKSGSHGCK
How it was run: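 Purified maize HD2 enzyme was incubated with compounds and [³H]-acetate pre-labeled chicken reticulocyte histones (added from a 4 mg/mL stock) for 30 min at 30 °C. The reaction was stopped with HCl/acetate, and released [³H]-acetate was extracted into ethyl acetate. The upper phase was counted by liquid scintillation. IC50 is the mean of at least three separate experiments.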

[4] = Fold selectivity for classIIa HDAC
[5] = molecular target: T2, Histone deacetylase 1 (Homo sapiens, UniProt Q13547); test: Inhibition of Histone deacetylase 1 induced acetylated histone in mammalian cells.; format: cell-based
[6] = molecular target: T3, Protein deacetylase HDAC6 (Homo sapiens, UniProt Q9UBN7); test: (§1) Tested for inhibition of Histone deacetylase 6 induced acetylated tubulin in mammalian cells.; format: cell-based
T3 sequence (Q9UBN7 whole entry): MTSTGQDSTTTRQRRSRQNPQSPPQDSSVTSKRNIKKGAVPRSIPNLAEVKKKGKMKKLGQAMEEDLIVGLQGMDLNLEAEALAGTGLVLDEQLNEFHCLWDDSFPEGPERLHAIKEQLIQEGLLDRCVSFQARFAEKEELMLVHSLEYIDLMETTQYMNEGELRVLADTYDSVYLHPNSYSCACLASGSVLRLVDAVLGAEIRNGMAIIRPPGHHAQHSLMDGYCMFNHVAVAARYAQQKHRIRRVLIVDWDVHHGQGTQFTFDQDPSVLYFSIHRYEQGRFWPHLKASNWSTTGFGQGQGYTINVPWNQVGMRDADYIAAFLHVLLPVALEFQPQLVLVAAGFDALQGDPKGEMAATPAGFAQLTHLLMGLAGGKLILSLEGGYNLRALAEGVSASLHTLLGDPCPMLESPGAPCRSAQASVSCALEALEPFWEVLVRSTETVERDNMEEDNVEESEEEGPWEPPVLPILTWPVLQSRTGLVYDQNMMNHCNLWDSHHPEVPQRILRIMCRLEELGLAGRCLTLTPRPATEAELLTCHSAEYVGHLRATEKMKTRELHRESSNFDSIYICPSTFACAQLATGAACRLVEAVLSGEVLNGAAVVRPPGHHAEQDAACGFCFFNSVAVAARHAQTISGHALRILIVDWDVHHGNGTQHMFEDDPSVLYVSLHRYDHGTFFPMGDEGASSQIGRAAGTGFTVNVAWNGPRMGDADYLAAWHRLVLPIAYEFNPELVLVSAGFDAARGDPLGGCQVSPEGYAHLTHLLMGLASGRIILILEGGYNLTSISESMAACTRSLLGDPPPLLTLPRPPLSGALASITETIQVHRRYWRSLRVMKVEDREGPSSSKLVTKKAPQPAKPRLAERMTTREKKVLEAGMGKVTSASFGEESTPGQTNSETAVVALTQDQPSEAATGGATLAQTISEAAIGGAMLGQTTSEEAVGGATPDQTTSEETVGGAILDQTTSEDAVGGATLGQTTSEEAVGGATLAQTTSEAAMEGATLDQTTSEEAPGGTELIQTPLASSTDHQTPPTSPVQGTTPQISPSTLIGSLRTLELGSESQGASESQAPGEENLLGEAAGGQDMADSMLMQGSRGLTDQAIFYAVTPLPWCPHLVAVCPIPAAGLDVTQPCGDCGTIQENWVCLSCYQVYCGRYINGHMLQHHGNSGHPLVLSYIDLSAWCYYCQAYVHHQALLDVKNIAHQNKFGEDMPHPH

[7] = molecular target: T2, Histone deacetylase 1; test: Inhibition of Histone deacetylase 1 induced acetylated histone in mammalian cells; format: cell-based
[8] = as §1; format: cell-based
[9] = Inhibition of Histone deacetylase 4 in mammalian cells; format: cell-based
[10] = molecular target: Histone deacetylase 4 (Homo sapiens, UniProt P56524); test: Inhibition of Histone deacetylase 4 in mammalian cells.; format: cell-based
Histone deacetylase 4, sequence (P56524 whole entry): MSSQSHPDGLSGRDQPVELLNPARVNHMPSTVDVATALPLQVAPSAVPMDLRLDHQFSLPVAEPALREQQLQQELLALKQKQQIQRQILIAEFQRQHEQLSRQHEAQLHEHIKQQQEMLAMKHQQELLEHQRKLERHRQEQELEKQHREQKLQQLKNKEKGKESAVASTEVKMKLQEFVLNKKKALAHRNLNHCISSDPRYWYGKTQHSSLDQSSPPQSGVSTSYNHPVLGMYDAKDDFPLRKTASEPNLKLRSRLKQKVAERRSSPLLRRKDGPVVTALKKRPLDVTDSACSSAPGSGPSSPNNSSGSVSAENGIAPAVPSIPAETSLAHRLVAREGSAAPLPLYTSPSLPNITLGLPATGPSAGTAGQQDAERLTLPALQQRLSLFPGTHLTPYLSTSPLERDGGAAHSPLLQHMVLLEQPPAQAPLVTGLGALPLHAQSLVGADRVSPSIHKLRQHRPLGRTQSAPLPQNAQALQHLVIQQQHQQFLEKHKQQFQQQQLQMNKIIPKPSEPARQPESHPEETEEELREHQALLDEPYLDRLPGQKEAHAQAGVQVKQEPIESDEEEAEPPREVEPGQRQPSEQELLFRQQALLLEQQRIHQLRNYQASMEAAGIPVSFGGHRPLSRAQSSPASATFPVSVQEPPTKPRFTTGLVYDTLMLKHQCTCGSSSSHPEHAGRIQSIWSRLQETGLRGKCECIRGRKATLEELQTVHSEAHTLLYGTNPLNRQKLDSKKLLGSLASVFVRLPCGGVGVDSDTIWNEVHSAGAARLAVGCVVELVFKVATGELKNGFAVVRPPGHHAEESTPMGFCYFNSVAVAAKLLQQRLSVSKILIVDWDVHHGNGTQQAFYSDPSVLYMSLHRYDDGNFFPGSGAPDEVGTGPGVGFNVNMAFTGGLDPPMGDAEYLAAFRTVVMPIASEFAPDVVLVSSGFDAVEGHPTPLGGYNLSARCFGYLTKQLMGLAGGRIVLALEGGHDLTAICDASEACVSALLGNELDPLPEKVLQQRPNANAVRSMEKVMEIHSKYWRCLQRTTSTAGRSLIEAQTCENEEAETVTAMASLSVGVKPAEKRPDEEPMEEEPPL

T2 sequence (Q13547 whole entry): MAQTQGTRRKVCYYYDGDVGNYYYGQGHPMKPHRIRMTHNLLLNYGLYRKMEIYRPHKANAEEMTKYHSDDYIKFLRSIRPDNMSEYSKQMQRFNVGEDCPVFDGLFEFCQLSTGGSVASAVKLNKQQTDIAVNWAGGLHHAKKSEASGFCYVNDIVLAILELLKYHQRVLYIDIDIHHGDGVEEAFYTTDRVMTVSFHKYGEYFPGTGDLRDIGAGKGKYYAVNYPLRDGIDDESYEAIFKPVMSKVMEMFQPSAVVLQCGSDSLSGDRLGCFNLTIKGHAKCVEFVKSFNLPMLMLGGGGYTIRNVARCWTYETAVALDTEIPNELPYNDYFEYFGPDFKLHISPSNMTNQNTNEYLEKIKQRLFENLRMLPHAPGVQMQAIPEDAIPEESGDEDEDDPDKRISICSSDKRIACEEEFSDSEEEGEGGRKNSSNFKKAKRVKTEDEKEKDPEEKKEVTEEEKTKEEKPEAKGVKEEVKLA

| Structure (SMILES) | IC50 [1] | IC50 [2] | IC50 [3] | Fold selectivity [4] | also measured |
| --- | --- | --- | --- | --- | --- |
| Cn1cc(/C=C/C(=O)c2cccc(Cl)c2)cc1/C=C/C(=O)NO | 400 nM | 31400 nM | 24200 nM | 78 |  |
| C/C=C1\NC(=O)[C@H]2CSSCC/C=C/[C@H](CC(=O)N[C@H](C(C)C)C(=O)N2)OC(=O)[C@H](C(C)C)NC1=O [ROMIDEPSIN] |  |  |  |  | EC50 [5]: 36000 nM |
| O=C(CCCCC[C@@H]1NC(=O)[C@H]2CCCCN2C(=O)[C@H](Cc2ccccc2)NC(=O)[C@H](Cc2ccccc2)NC1=O)C1CO1 (some centres undefined) [TRAPOXIN A] (cyclo(FF[dPip][Aoe(9ξ)])) |  |  |  |  | EC50 [6]: 524000 nM; EC50 [7]: 820 nM |
| CC(/C=C/C(=O)NO)=C\[C@@H](C)C(=O)c1ccc(N(C)C)cc1 [TRICHOSTATIN] | 0.8 nM | 0.4 nM |  |  | EC50 [8]: 8600 nM; IC50 [9]: 38 nM |
| Cn1cc(/C=C/C(=O)c2ccc(Cl)cc2)cc1/C=C/C(=O)NO | 18600 nM | 29400 nM | 25200 nM |  |  |
| Cn1cc(/C=C/C(=O)c2ccccc2)cc1/C=C/C(=O)NO | 200 nM | 300 nM | 280 nM |  |  |
| Cc1ccc(C(=O)/C=C/c2cc(/C=C/C(=O)NO)n(C)c2)cc1 | 500 nM | 4800 nM | 10200 nM | 10 |  |
| C[C@@H]1NC(=O)[C@H](CCCCCC(=O)C2CO2)NC(=O)[C@H]2CCCN2C(=O)[C@H](C)NC1=O (some centres undefined) |  |  |  |  | EC50 [6]: 360000 nM; EC50 [5]: 110 nM; IC50 [10]: 0.3 nM |
| C[C@@H]1NC(=O)[C@H](CCCCCC(=O)NO)NC(=O)[C@H]2CCCN2C(=O)[C@H](C)NC1=O |  |  |  |  | EC50 [6]: 19000 nM; EC50 [5]: 1900 nM; IC50 [10]: 2.7 nM |
| Cc1cccc(C(=O)/C=C/c2cc(/C=C/C(=O)NO)n(C)c2)c1 | 200 nM | 2500 nM | 7900 nM | 12 |  |
| Cn1cc(/C=C/C(=O)c2ccccc2Cl)cc1/C=C/C(=O)NO | 50 nM | 1600 nM | 5200 nM | 32 |  |
| Cc1ccccc1C(=O)/C=C/c1cc(/C=C/C(=O)NO)n(C)c1 | 60 nM | 400 nM | 270 nM | 7 |  |
